Measured values taken from ChEMBL document CHEMBL1137430, “Incorporation of an intramolecular hydrogen-bonding motif in the side chain of 4-aminoquinolines enhances activity against drug-resistant P. falciparum” (J Med Chem, 2006).

How the values were obtained:
Plasmodium falciparum [1] = experiment: Antimalarial activity against multidrug-resistant Plasmodium falciparum W2; format: functional, organism-based
Method in brief: (§1)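 P. falciparum blood-stage cultures at 37 °C under 5% CO2, 5% O2. Samples taken 72 h after drug addition, fixed in 2% paraformaldehyde about 1 h, then stained with 50 nM YOYO-1 in PBS for 24 h in the dark at 4 °C. Percent parasitized RBCs read by flow cytometry against no-drug cultures. Doses 0.1–200 nM in triplicate. IC50 from a variable-slope sigmoidal fit.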

Plasmodium falciparum [2] = experiment: Antimalarial activity against chloroquine-sensitive Plasmodium falciparum 3D7; format: functional, organism-based; method in brief: as §1

SMILES | IC50 (Plasmodium falciparum [1]) [nM] | IC50 (Plasmodium falciparum [2]) [nM]
CCCN(CCCCNc1ccnc2cc(Cl)ccc12)Cc1ccc(C)o1 | 30.2 | 7.4
CCCN(CCCNc1ccnc2cc(Cl)ccc12)Cc1ccccc1O | 1.8 | 0.65
CCCN(CCCNc1ccnc2cc(Cl)ccc12)Cc1cc(O)ccc1O | 22.5 | 2.9
CCCN(CCCCNc1ccnc2cc(Cl)ccc12)Cc1c(F)cccc1OC | 11.2 | 10
CCCN(CCCNc1ccnc2cc(Cl)ccc12)Cc1cccc(F)c1O | 2.6 | 0.98
CCCN(CCCNc1ccnc2cc(Cl)ccc12)Cc1cccs1 | 140 | 32.1
CCCN(CCCCNc1ccnc2cc(Cl)ccc12)Cc1cccs1 | 22 | 7.2
CCCN(CCCCNc1ccnc2cc(Cl)ccc12)Cc1cc(O)ccc1O | 8.9 | 2.2
CCCN(CCCCNc1ccnc2cc(Cl)ccc12)Cc1cccc2c1OCO2 | 23 | 4.2
CCCN(CCCCNc1ccnc2cc(Cl)ccc12)Cc1ccccc1O | 20 | 7
CCCN(CCCCNc1ccnc2cc(Cl)ccc12)Cc1cc(OC)ccc1O | 27.5 | 6.8
CCCN(CCCCNc1ccnc2cc(Cl)ccc12)Cc1ccc(Cl)o1 | 6 | 4.3
CCCN(CCCNc1ccnc2cc(Cl)ccc12)Cc1ccco1 | 33 | 12.2
CCCN(CCCCNc1ccnc2cc(Cl)ccc12)Cc1cccc(F)c1O | 4.6 | 1.4
CCCN(CCCCNc1ccnc2cc(Cl)ccc12)Cc1cccc(OC)c1O | 4.3 | 1
CCCN(CCCCNc1ccnc2cc(Cl)ccc12)Cc1ccco1 | 4 | 3.1
CCCN(CCCCNc1ccnc2cc(Cl)ccc12)Cc1cc(F)ccc1OC | 4.9 | 1.9
CCCN(CCCNc1ccnc2cc(C)ccc12)Cc1cc([N+](=O)[O-])ccc1O | 126 | 38.8
CCCN(CCCCNc1ccnc2cc(Cl)ccc12)Cc1cc(OC(F)(F)F)ccc1O | 5.9 | 2.4
CCCN(CCCNc1ccnc2cc(Cl)ccc12)Cc1cc(F)ccc1OC | – | 5.2
